Assay results taken from paper PMC4680848 (Structure (London, England : 1993), 2015).
Entries after “also recorded” stand apart in the source; their conditions may differ.

Tests used:
[1] = biological target: F-NR peptide (labelled NR peptide, sequence NRLLLTG); experiment: fluorescence polarisation
human BiP [2] = biological target: T1, human BiP (Homo sapiens, UniProt P11021); experiment: Fluorescence polarization NR peptide binding affinity; details: WT BiP
Outline: (§1)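 Human BiP proteins (wild type or variant) were made as Smt3 fusions in E. coli BL21(DE3)Gold. They were purified on HisTrap, cut with Ulp1, run over a second HisTrap, then HiTrap Q and Superdex 200, and stored in 5 mM Hepes-KOH pH7.5, 10 mM KCl. Binding of NR peptide (NRLLLTG) was read by fluorescence polarization across serial protein dilutions. Kd was fitted from binding curves; standard errors come from at least 6 assays on more than two protein purifications.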

isolated SBD of BiP = experiment: as above; design: species or system human; details: isolated SBD vs full-length BiP
Outline: as §1

BiP SBD-Tev-NR = experiment: Fluorescence polarization NR peptide binding; design: species or system human; details: SBD with covalently linked NR peptide; WT BiP SBD as positive control
Outline: as §1

BiP-T229A = experiment: Fluorescence polarization NR peptide binding; design: species or system human; details: effect of ATP, WT BiP as positive control
Outline: as §1

BiP-L3,4′ = experiment: Fluorescence polarization NR peptide binding; design: species or system human; details: L3,4′ modification (TASDNQP→VGG); WT BiP as positive control
Outline: as §1

BiP R532E = BiP R532E (Homo sapiens, UniProt P11021, R532E); experiment: Fluorescence anisotropy NR peptide binding affinity; details: WT BiP as control
Outline: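 BiP wild type and mutants were expressed in E. coli BL21(DE3)Gold as Smt3 fusions. Purification was by HisTrap, Ulp1 tag removal, a second HisTrap, HiTrap Q and Superdex 200. Fluorescence polarization/anisotropy binding of NR peptide (NRLLLTG) was measured with serial dilutions of protein, in the presence of ADP or ATP. Kd was calculated from the binding data.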

human BiP [3] = biological target: T1, human BiP; experiment: Fluorescence anisotropy peptide substrate binding kinetics
BiP-PP (G486P/G493P) [4] = biological target: T2, BiP-PP (G486P/G493P) (Homo sapiens, UniProt P11021, G486P/G493P); experiment: Fluorescence polarization peptide binding affinity
BiP-PP (G486P/G493P) [5] = biological target: T2, BiP-PP (G486P/G493P); experiment: Fluorescence anisotropy peptide substrate binding kinetics; details: F-NR peptide
BiP-PP = experiment: Single-turnover ATPase assay; format: biochemical, human; details: single turn-over
[6] = biological target: T3, BiP SBD-L3,4′ (residues 418-636), the SBD part of SBD-L3,4′-Tev-NR (human, UniProt P11021 418-636, L3,4′ (TASDNQP→VGG)); experiment: crystal structure
T3 sequence (looked up): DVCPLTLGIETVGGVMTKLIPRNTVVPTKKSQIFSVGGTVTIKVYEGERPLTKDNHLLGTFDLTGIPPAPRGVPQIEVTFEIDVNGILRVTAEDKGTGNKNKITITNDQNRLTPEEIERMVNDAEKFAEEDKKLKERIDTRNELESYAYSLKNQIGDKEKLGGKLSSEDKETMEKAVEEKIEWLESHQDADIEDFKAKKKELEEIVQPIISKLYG

BiP [7] = experiment: Single-turnover ATPase assay; format: biochemical, human
[8] = test system: DnaK-PP (DnaK-G461P/G468P); experiment: Single-turnover ATPase assay; format: biochemical, E. coli
BiP [9] = details: ref Marcinowski et al., 2011; cited from earlier work

T1 sequence (P11021 19-654): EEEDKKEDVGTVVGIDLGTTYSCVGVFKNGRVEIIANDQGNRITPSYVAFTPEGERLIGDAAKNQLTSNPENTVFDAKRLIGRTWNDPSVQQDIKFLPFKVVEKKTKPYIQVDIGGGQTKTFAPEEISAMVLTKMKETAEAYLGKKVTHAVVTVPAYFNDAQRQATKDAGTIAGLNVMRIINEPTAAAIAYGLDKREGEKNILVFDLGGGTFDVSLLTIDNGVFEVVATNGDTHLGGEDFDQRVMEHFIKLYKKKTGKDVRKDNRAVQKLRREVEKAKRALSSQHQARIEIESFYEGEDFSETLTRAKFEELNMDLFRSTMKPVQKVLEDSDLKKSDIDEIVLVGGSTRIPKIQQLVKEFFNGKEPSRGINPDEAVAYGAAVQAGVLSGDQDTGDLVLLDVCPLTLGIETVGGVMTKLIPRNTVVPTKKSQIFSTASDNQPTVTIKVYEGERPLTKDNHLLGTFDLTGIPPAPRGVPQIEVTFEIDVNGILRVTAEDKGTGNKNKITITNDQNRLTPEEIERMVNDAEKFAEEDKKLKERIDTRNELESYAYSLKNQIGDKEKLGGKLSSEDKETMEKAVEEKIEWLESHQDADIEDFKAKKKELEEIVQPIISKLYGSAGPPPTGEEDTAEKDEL
T2 sequence (P11021 25-654 G486P/G493P limits assumed): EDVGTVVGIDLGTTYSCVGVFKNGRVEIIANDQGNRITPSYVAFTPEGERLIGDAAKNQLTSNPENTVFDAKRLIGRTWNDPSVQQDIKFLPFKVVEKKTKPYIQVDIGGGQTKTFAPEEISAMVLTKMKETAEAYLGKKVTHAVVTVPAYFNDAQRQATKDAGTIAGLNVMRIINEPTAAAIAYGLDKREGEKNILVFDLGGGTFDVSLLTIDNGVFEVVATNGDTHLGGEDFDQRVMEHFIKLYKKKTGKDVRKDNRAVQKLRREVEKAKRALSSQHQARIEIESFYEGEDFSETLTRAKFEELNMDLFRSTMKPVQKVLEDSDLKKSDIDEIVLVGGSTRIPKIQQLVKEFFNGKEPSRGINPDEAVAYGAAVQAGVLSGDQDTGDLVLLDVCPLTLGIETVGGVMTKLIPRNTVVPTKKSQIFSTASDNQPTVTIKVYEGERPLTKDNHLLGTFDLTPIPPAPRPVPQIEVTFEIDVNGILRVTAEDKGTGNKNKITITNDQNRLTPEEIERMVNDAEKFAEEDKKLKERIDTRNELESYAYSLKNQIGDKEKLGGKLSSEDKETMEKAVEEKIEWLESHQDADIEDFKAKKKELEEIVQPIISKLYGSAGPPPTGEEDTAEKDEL
Chain of BiP R532E (P11021 19-654 R532E): as the sequence (P11021 19-654) above, with R514E counted along it

For “human BiP (binding immunoglobulin protein), wild type (from UniProt P11021 19-654) (natural protein)”, the Kd relative to that of DnaK [1] was 2 times lower.

In the case of NRLLLTG [NR peptide], the “binding affinity in the presence of ADP” value (human BiP [2]; +ADP) is reported as “binding affinity is high”, the “affinity for NR peptide in the presence of ATP” value (human BiP [2]; +ATP) is reported as “drastically reduced the affinity” and the NR peptide binding (human BiP [2]; fluorescence polarization, serial dilutions of BiP) is reported as “binds NR peptide through its SBD and in an ATP-sensitive manner; also recorded: good affinity”. The “affinity of isolated SBD for NR peptide” value (isolated SBD of BiP) was “affinity comparable to full-length BiP”, the “binding of free NR peptide” value (BiP SBD-Tev-NR) was “Neither BiP SBD-Tev–NR nor SBD-L3,4′-Tev-NR showed appreciable binding; also recorded: completely blocks the binding of free NR peptide” and the “NR peptide binding / affinity, ATP sensitivity” value (BiP-T229A) was “binds NR peptide in an ATP-sensitive manner like that of WT BiP; also recorded: significantly reduced affinity for NR peptide in the presence of ATP”. For the same molecule, the “affinity for NR peptide / NR peptide binding” value (BiP-L3,4′) was “drastically compromised the NR peptide binding; also recorded: drastically reduced affinity”, the “affinity for NR peptide in the presence of ADP” value (BiP R532E; +ADP) was “normal affinity” and the “affinity for NR peptide in the presence of ATP” value (BiP R532E; +ATP) was “higher than that of WT BiP”. For the same molecule, the “binding kinetics, both on and off rates, relative to DnaK” value (human BiP [3]; BiP vs DnaK, Fig. S1a,b) was “much slower than those of DnaK”, the “binding kinetics in the presence of ADP” value (human BiP [3]; WT BiP, +ADP, F-NR peptide) was “binding kinetics are slow” and the “binding kinetics in the presence of ATP” value (human BiP [3]; WT BiP, +ATP, F-NR peptide) was “fast binding kinetics”. The “affinity for NR peptide in the presence of ADP” value (BiP-PP (G486P/G493P) [4]) was “reduced affinity”, the “binding kinetics in the presence of ADP” value (BiP-PP (G486P/G493P) [5]) was “fast binding kinetics” and the “stimulation of ATPase activity by NR peptide” value (BiP-PP) was “failed to stimulate the ATPase activity; also recorded: little appreciable stimulation”.

B1: NR peptide (sequence NRLLLTG), unlabelled (peptide)
peptide: NRLLLTG
B1: binds [6].

B2: ERdj3: an abundant class I Hsp40 in ER, proposed to be an Hsp40 for BiP (protein)
chain: GRDFYKILGVPRSASIKDIKKAYRKLALQLHPDRNPDDPQAQEKFQDLGAAYEVLSDSEKRKQYDTYGEEGLKDGHQSSHGDIFSHFFGDFGFMFGGTPRQQDRNIPRGSDIIVDLEVTLEEVYAGNFVEVVRNKPVARQAPGKRKCNCRQEMRTTQLGPGRFQMTQEVVCDECPNVKLVNEERTLEVEIEPGVRDGMEYPFIGEGEPHVDGEPGDLRFRIKVVKHPIFERRGDDLYTNVTISLVESLVGFEMDITHLDGHKVHISRDKITRPGAKLWKKGEGLPNFDNNNIKGSLIITFDVDFPKEQLTEEAREGIKQLLKQGSVQKVYNGLQGY
With B2 the “fold of stimulation of ATPase activity by ERdj3” value (BiP [7]; ERdj3 at 4 μM, intrinsic ATPase activity set as 1) was “more than 20 fold”, the “stimulation of ATPase activity by ERdj3” value (BiP-PP) was “Neither ERdj3 (d) nor DnaJ (f) showed appreciable stimulation; also recorded: failed to show any appreciable stimulation” and the “stimulation of ATPase activity by ERdj3” value ([8]; DnaK-PP, single turn-over) was “significant stimulation; also recorded: significant stimulation on DnaK-PP although to less extend than that of DnaJ; also recorded: stimulated DnaK-PP significantly”. The “stimulation of ATPase activity by ERdj3” value (DnaK; single turn-over) was “stimulated DnaK’s ATPase activity robustly” and the “interaction of ERdj3 with BiP in the presence of ADP” value (BiP [9]) was “significant interaction with BiP in the presence of ADP”.

B3: DnaJ: an Hsp40 co-chaperone for DnaK and founding representative of the class I Hsp40s (protein)
chain: MAKQDYYEILGVSKTAEEREIRKAYKRLAMKYHPDRNQGDKEAEAKFKEIKEAYEVLTDSQKRAAYDQYGHAAFEQGGMGGGGFGGGADFSDIFGDVFGDIFGGGRGRQRAARGADLRYNMELTLEEAVRGVTKEIRIPTLEECDVCHGSGAKPGTQPQTCPTCHGSGQVQMRQGFFAVQQTCPHCQGRGTLIKDPCNKCHGHGRVERSKTLSVKIPAGVDTGDRIRLAGEGEAGEHGAPAGDLYVQVQVKQHPIFEREGNNLYCEVPINFAMAALGGEIEVPTLDGRVKLKVPGETQTGKLFRMRGKGVKSVRGGAQGDLLCRVVVETPVGLNERQKQLLQELQESFGGPTGEHNSPRSKSFFDGVKKFFDDLTR
With B3 the “stimulation of ATPase activity by DnaJ” value (BiP [7]; compared with ERdj3) was “stimulated BiP although to less extend as ERdj3”, the “stimulation of ATPase activity by DnaJ” value (BiP-PP) was “Neither ERdj3 (d) nor DnaJ (f) showed appreciable stimulation; also recorded: failed to stimulate BiP-PP appreciably” and the “stimulation of ATPase rate by DnaJ relative to WT DnaK” value ([8]; DnaK-PP vs WT DnaK) was “about two thirds of that of WT”. The “stimulation of ATPase activity by DnaJ” value ([8]; DnaK-PP, single turn-over) was “significant stimulation; also recorded: stimulates the ATPase rate of DnaK-PP drastically; also recorded: stimulated DnaK-PP significantly” and the “fold of stimulation of ATPase rate by DnaJ” value (DnaK; DnaJ at 0.4 μM, intrinsic ATPase activity set as 1) was roughly 60 fold.
